Experiment [1] deals with fluorescein-labeled IRES SLIIb. The experiment is described as follows: Time-dependent MALDI-TOF mass spectrometry of SLIIb cleavage. The experiment is classed as biochemical, hepatitis C virus. As to conditions: for Initial Rate (%Overhang/min), 2′, 3′-cPO4: overhang 2′,3′-cyclic phosphates; for Initial Rate (%Overhang/min), 2′, 3′-cPO4 / Initial Rate (%Overhang/min), 3′-AL / Initial Rate (%Overhang/min), 3′-OH / Initial Rate (%Overhang/min), 3′-PO4 / Initial Rate (%Overhang/min), 3′-PGA / Initial Rate (%Overhang/min), 3′-PG / Initial Rate (%Overhang/min), 5′-AL / Initial Rate (%Overhang/min), 5′-GemDiol / Initial Rate (%Overhang/min), 5′-OH / Initial Rate (%Overhang/min), 5′-PO4 / Initial Rate (%Overhang/min), 5′-PPA: MALDI-TOF time dependence; for Initial Rate (%Overhang/min), 3′-AL: overhang 3′-aldehyde; for Initial Rate (%Overhang/min), 3′-OH: overhang 3′-hydroxyl; for Initial Rate (%Overhang/min), 3′-PO4: overhang 3′-phosphates; for Initial Rate (%Overhang/min), 3′-PGA: overhang 3′-phosphoglycaldehyde; for Initial Rate (%Overhang/min), 3′-PG: overhang 3′-phosphoglycolate; for Initial Rate (%Overhang/min), 5′-AL: overhang 5′-aldehyde; for Initial Rate (%Overhang/min), 5′-GemDiol: overhang 5′-geminal diol; for Initial Rate (%Overhang/min), 5′-OH: overhang 5′-hydroxyl; for Initial Rate (%Overhang/min), 5′-PO4: overhang 5′-phosphate; for Initial Rate (%Overhang/min), 5′-PPA: overhang 5′-phosphopropenal; for Relative Initial Rate (Normalized Intensity/min × 1000), position A6 / Relative Initial Rate (Normalized Intensity/min × 1000), position A15 / Relative Initial Rate (Normalized Intensity/min × 1000), position A19 / Relative Initial Rate (Normalized Intensity/min × 1000), position A27 / Relative Initial Rate (Normalized Intensity/min × 1000), position A30 / Relative Initial Rate (Normalized Intensity/min × 1000), position C10 / Relative Initial Rate (Normalized Intensity/min × 1000), position C33 / Relative Initial Rate (Normalized Intensity/min × 1000), position G5 / Relative Initial Rate (Normalized Intensity/min × 1000), position G9 / Relative Initial Rate (Normalized Intensity/min × 1000), position G11 / Relative Initial Rate (Normalized Intensity/min × 1000), position G28 / Relative Initial Rate (Normalized Intensity/min × 1000), position U12 / Relative Initial Rate (Normalized Intensity/min × 1000), position U14 / Relative Initial Rate (Normalized Intensity/min × 1000), position U25 / Relative Initial Rate (Normalized Intensity/min × 1000), position U26 / Relative Initial Rate (Normalized Intensity/min × 1000), position U29 / Relative Initial Rate (Normalized Intensity/min × 1000), position U31: 10 μM SLIIb, 10 μM copper-peptide. An outline of the steps: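 Reactions contained 10 μM Fl-SLIIb, 10 μM Cu–peptide, 1 mM ascorbate and 1 mM H2O2, and were sampled at 2–180 min. They were quenched on ice, C18-desalted, and analysed by negative-ion reflectron MALDI-TOF (HPA/ammonium citrate matrix, ≥1000 shots). Peaks with m/z >1500 and S/N >5 were assigned against expected product masses. Products were summed per overhang type and expressed as a fraction at each time point. Initial rate was taken from the linear region (first ~40 min).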

For experiment [2], the system named is 5′-fluorescein labeled HCV SLIIb. The experiment in a line: Reaction kinetics via fluorescence. In kind it is biochemical, hepatitis C virus. The following applies: pseudo Michaelis-Menten, catalytic efficiency. An outline of the steps:
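Copper–peptide complexes were formed at 1.1:1 peptide:Cu. Each complex was added to 333 nM 5′-fluorescein-SLIIb with 1 mM ascorbic acid and 1 mM H2O2 in 20 mM HEPES (pH 7.4, 100 mM NaCl) at 25 °C. Fluorescence loss was followed at ex 491/em 518 nm and converted to RNA concentration by a calibration curve. Initial velocities were plotted against catalyst concentration and fit to Michaelis–Menten to give KM and kcat. Values are the mean of ≥3 trials.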

As a reminder, the kcat/KM is the turnover number divided by the Michaelis constant.

Consider GGHARFK-Cu [4-Cu], for which, in experiment [1], the “Initial Rate (%Overhang/min), 2′, 3′-cPO4” value was found to be 0.5 ± 0.1 %Overhang/min; the “Initial Rate (%Overhang/min), 3′-AL” value was 0.5 ± 0.1 %Overhang/min; the “Initial Rate (%Overhang/min), 3′-OH” value turned out to be 1.2 ± 0.4 %Overhang/min; the “Initial Rate (%Overhang/min), 3′-PO4” value turned out to be 0.1 ± 0.1 %Overhang/min. Besides, in experiment [1], the “Initial Rate (%Overhang/min), 3′-PGA” value came out at 1.1 ± 0.4 %Overhang/min; the “Initial Rate (%Overhang/min), 3′-PG” value amounted to 1.5 ± 0.4 %Overhang/min; the “Initial Rate (%Overhang/min), 5′-AL” value is listed as 0.2 ± 0.1 %Overhang/min; the “Initial Rate (%Overhang/min), 5′-GemDiol” value was 0.8 ± 0.1 %Overhang/min. Further, in experiment [1], the “Initial Rate (%Overhang/min), 5′-OH” value was 1.1 ± 0.4 %Overhang/min; the “Initial Rate (%Overhang/min), 5′-PO4” value worked out at 0.4 ± 0.1 %Overhang/min; the “Initial Rate (%Overhang/min), 5′-PPA” value came to 1.4 ± 0.3 %Overhang/min; the “Relative Initial Rate (Normalized Intensity/min × 1000), position A6” value is recorded as “- ^a”. Also, in experiment [1], the “Relative Initial Rate (Normalized Intensity/min × 1000), position A15” value is 14.2 ± 4.6 Normalized Intensity/min × 1000; the “Relative Initial Rate (Normalized Intensity/min × 1000), position A19” value is 2.9 ± 1.4 Normalized Intensity/min × 1000; the “Relative Initial Rate (Normalized Intensity/min × 1000), position A27” value was 2.1 ± 0.3 Normalized Intensity/min × 1000; the “Relative Initial Rate (Normalized Intensity/min × 1000), position A30” value is given as <1 Normalized Intensity/min × 1000. In addition, in experiment [1], the “Relative Initial Rate (Normalized Intensity/min × 1000), position C10” value is given as “- ^a”; the “Relative Initial Rate (Normalized Intensity/min × 1000), position C33” value is on record as “- ^a”; the “Relative Initial Rate (Normalized Intensity/min × 1000), position G5” value is “- ^a”; the “Relative Initial Rate (Normalized Intensity/min × 1000), position G9” value is 2.0 ± 0.5 Normalized Intensity/min × 1000. In addition, in experiment [1], the “Relative Initial Rate (Normalized Intensity/min × 1000), position G11” value is recorded as “- ^a”; the “Relative Initial Rate (Normalized Intensity/min × 1000), position G28” value is “- ^a”; the “Relative Initial Rate (Normalized Intensity/min × 1000), position U12” value was “- ^a”; the “Relative Initial Rate (Normalized Intensity/min × 1000), position U14” value is “- ^a”. Moreover, in experiment [1], the “Relative Initial Rate (Normalized Intensity/min × 1000), position U25” value is given as “- ^a”; the “Relative Initial Rate (Normalized Intensity/min × 1000), position U26” value is recorded as 1.9 ± 0.4 Normalized Intensity/min × 1000; the “Relative Initial Rate (Normalized Intensity/min × 1000), position U29” value is recorded as “- ^a”; the “Relative Initial Rate (Normalized Intensity/min × 1000), position U31” value is given as 1.4 ± 0.4 Normalized Intensity/min × 1000. For the same substance, the “kcat/KM” value in experiment [2] was found to be 633 M⁻¹ s⁻¹.

For GGHDRFK-Cu [9-Cu], the “kcat/KM” value in experiment [2] is 550 M⁻¹ s⁻¹.

With GGHFRFK-Cu [12-Cu], the “kcat/KM” value in experiment [2] turned out to be 167 M⁻¹ s⁻¹.

For GGHKFRY-Cu [8-Cu], in experiment [1], the “Initial Rate (%Overhang/min), 2′, 3′-cPO4” value is on record as 0.1 ± 0.1 %Overhang/min; the “Initial Rate (%Overhang/min), 3′-AL” value came to 0.2 ± 0.1 %Overhang/min; the “Initial Rate (%Overhang/min), 3′-OH” value was 0.4 ± 0.1 %Overhang/min; the “Initial Rate (%Overhang/min), 3′-PO4” value is 1.3 ± 0.2 %Overhang/min. Besides, in experiment [1], the “Initial Rate (%Overhang/min), 3′-PGA” value is 0.3 ± 0.1 %Overhang/min; the “Initial Rate (%Overhang/min), 3′-PG” value stood at 0.1 ± 0.1 %Overhang/min; the “Initial Rate (%Overhang/min), 5′-AL” value is 0.9 ± 0.1 %Overhang/min; the “Initial Rate (%Overhang/min), 5′-GemDiol” value turned out to be 0.5 ± 0.1 %Overhang/min. Further, in experiment [1], the “Initial Rate (%Overhang/min), 5′-OH” value was 1.1 ± 0.4 %Overhang/min; the “Initial Rate (%Overhang/min), 5′-PO4” value is 0.7 ± 0.1 %Overhang/min; the “Initial Rate (%Overhang/min), 5′-PPA” value is recorded as 0.7 ± 0.1 %Overhang/min; the “Relative Initial Rate (Normalized Intensity/min × 1000), position A6” value is “- ^a”. In experiment [1], the “Relative Initial Rate (Normalized Intensity/min × 1000), position A15” value is “- ^a”; the “Relative Initial Rate (Normalized Intensity/min × 1000), position A19” value is reported as “- ^a”; the “Relative Initial Rate (Normalized Intensity/min × 1000), position A27” value was 1.1 ± 0.3 Normalized Intensity/min × 1000; the “Relative Initial Rate (Normalized Intensity/min × 1000), position A30” value is listed as <1 Normalized Intensity/min × 1000. In addition, in experiment [1], the “Relative Initial Rate (Normalized Intensity/min × 1000), position C10” value was “- ^a”; the “Relative Initial Rate (Normalized Intensity/min × 1000), position C33” value is recorded as “- ^a”; the “Relative Initial Rate (Normalized Intensity/min × 1000), position G5” value was 3.7 ± 1.8 Normalized Intensity/min × 1000; the “Relative Initial Rate (Normalized Intensity/min × 1000), position G9” value is recorded as “- ^a”. For the same substance, in experiment [1], the “Relative Initial Rate (Normalized Intensity/min × 1000), position G11” value was 0.6 ± 0.2 Normalized Intensity/min × 1000; the “Relative Initial Rate (Normalized Intensity/min × 1000), position G28” value is listed as <1 Normalized Intensity/min × 1000; the “Relative Initial Rate (Normalized Intensity/min × 1000), position U12” value was “- ^a”; the “Relative Initial Rate (Normalized Intensity/min × 1000), position U14” value is recorded as “- ^a”. In experiment [1], the “Relative Initial Rate (Normalized Intensity/min × 1000), position U25” value is reported as <1 Normalized Intensity/min × 1000; the “Relative Initial Rate (Normalized Intensity/min × 1000), position U26” value was <1 Normalized Intensity/min × 1000; the “Relative Initial Rate (Normalized Intensity/min × 1000), position U29” value was <1 Normalized Intensity/min × 1000; the “Relative Initial Rate (Normalized Intensity/min × 1000), position U31” value was “- ^a”. Moreover, in experiment [2], the “kcat/KM” value came to 120 M⁻¹ s⁻¹.

Consider GGHNRFK-Cu [10-Cu], for which, in experiment [2], the “kcat/KM” value was 67 M⁻¹ s⁻¹.

Turning to GGHYAFK-Cu [5-Cu], in experiment [1], the “Initial Rate (%Overhang/min), 2′, 3′-cPO4” value amounted to 0.2 ± 0.1 %Overhang/min; the “Initial Rate (%Overhang/min), 3′-AL” value is 0.2 ± 0.1 %Overhang/min; the “Initial Rate (%Overhang/min), 3′-OH” value turned out to be 1.2 ± 0.1 %Overhang/min; the “Initial Rate (%Overhang/min), 3′-PO4” value was found to be 0.8 ± 0.1 %Overhang/min. In experiment [1], the “Initial Rate (%Overhang/min), 3′-PGA” value was 0.1 ± 0.1 %Overhang/min; the “Initial Rate (%Overhang/min), 3′-PG” value came to 0.1 ± 0.1 %Overhang/min; the “Initial Rate (%Overhang/min), 5′-AL” value is listed as 1.0 ± 0.2 %Overhang/min; the “Initial Rate (%Overhang/min), 5′-GemDiol” value was 0.5 ± 0.1 %Overhang/min. Moreover, in experiment [1], the “Initial Rate (%Overhang/min), 5′-OH” value is reported as 0.6 ± 0.1 %Overhang/min; the “Initial Rate (%Overhang/min), 5′-PO4” value turned out to be 1.5 ± 0.6 %Overhang/min; the “Initial Rate (%Overhang/min), 5′-PPA” value stood at 0.2 ± 0.1 %Overhang/min; the “Relative Initial Rate (Normalized Intensity/min × 1000), position A6” value is listed as “- ^a”. Besides, in experiment [1], the “Relative Initial Rate (Normalized Intensity/min × 1000), position A15” value was “- ^a”; the “Relative Initial Rate (Normalized Intensity/min × 1000), position A19” value was 1.0 ± 0.7 Normalized Intensity/min × 1000; the “Relative Initial Rate (Normalized Intensity/min × 1000), position A27” value is recorded as 1.1 ± 0.3 Normalized Intensity/min × 1000; the “Relative Initial Rate (Normalized Intensity/min × 1000), position A30” value is on record as “- ^a”. Also, in experiment [1], the “Relative Initial Rate (Normalized Intensity/min × 1000), position C10” value was 1.0 ± 0.2 Normalized Intensity/min × 1000; the “Relative Initial Rate (Normalized Intensity/min × 1000), position C33” value is <1 Normalized Intensity/min × 1000; the “Relative Initial Rate (Normalized Intensity/min × 1000), position G5” value is reported as <1 Normalized Intensity/min × 1000; the “Relative Initial Rate (Normalized Intensity/min × 1000), position G9” value was “- ^a”. In addition, in experiment [1], the “Relative Initial Rate (Normalized Intensity/min × 1000), position G11” value is “- ^a”; the “Relative Initial Rate (Normalized Intensity/min × 1000), position G28” value is on record as “- ^a”; the “Relative Initial Rate (Normalized Intensity/min × 1000), position U12” value is <1 Normalized Intensity/min × 1000; the “Relative Initial Rate (Normalized Intensity/min × 1000), position U14” value is “- ^a”. Moreover, in experiment [1], the “Relative Initial Rate (Normalized Intensity/min × 1000), position U25” value is 3.1 ± 0.6 Normalized Intensity/min × 1000; the “Relative Initial Rate (Normalized Intensity/min × 1000), position U26” value is on record as “- ^a”; the “Relative Initial Rate (Normalized Intensity/min × 1000), position U29” value was “- ^a”; the “Relative Initial Rate (Normalized Intensity/min × 1000), position U31” value was “- ^a”. In addition, the specificity constant (kcat/KM) in experiment [2] was 300 M⁻¹ s⁻¹.

The values above are taken from article PMC5970367 (Chembiochem : a European journal of chemical biology, 2017).
